Active and inactive are the calls of the source. The rule behind the calls is not given here.
Legend:
MCF7 [1] = assay: Cytotoxicity against human MCF7 ER-positive cells assessed as decrease in cell viability after 24 hrs by EZ-Cytox assay; assay type: functional, cell-based
MCF7 [2] = assay: Cytotoxicity against human MCF7 ER-positive cells assessed as decrease in cell viability at 5 to 100 uM after 24 hrs by EZ-Cytox assay; assay type: functional, cell-based
MCF7 [3] = assay: Induction of apoptosis in human MCF7 ER-positive cells assessed as increase in Bax to Bcl-2 ratio at 50 to 100 uM after 24 hrs by Western blot analysis
MDA-MB-231 [4] = assay: Induction of apoptosis in human MDA-MB-231 ER-negative cells assessed as increase in cleaved caspase-9 levels at 25 to 50 uM after 24 hrs by Western blot analysis; assay type: functional, cell-based
Method in brief: (§1)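 Western blot of whole cells after 24 h exposure (MCF-7 at 50 or 100; MDA-MB-231 at 25 or 50). Probed for cleavage of caspase-8, -9, -3 and PARP, and for Bax and Bcl-2 expression. The Bax:Bcl-2 ratio is derived from the same blots.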

MCF7 [5] = assay: Cytotoxicity against human MCF7 ER-positive cells assessed as cell viability at 100 uM after 24 hrs by EZ-Cytox assay relative to control; assay type: functional; settings: MCF7, 24 h, read-out: Activity
MDA-MB-231 [6] = assay: Induction of apoptosis in human MDA-MB-231 ER-negative cells assessed as increase in PARP levels at 25 to 50 uM after 24 hrs by Western blot analysis; assay type: functional, cell-based; method in brief: as §1
MCF7 [7] = assay: Induction of apoptosis in human MCF7 ER-positive cells at 100 uM after 24 hrs by Annexin-V/propidium iodide staining-based cytometry relative to control; assay type: functional
Method in brief: (§2)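 Cells exposed 24 h (MCF-7 at 50 or 100; MDA-MB-231 at 25 or 50), then stained with Alexa Fluor 488 annexin V conjugate for externalized phosphatidylserine and examined by fluorescence imaging. The read-out is the percentage of annexin-V-positive cells in a total cell count.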

MDA-MB-231 [8] = assay: Cytotoxicity against human MDA-MB-231 ER-negative cells assessed as cell viability at 100 uM after 24 hrs by EZ-Cytox assay relative to control; assay type: functional; settings: MDA-MB-231, 24 h, read-out: Activity
MDA-MB-231 [9] = assay: Induction of apoptosis in human MDA-MB-231 ER-negative cells assessed as decrease in Bcl-2 expression levels at 25 to 50 uM after 24 hrs by Western blot analysis; assay type: functional, cell-based; method in brief: as §1
MCF7 [10] = assay: Induction of apoptosis in human MCF7 ER-positive cells assessed as increase in PARP levels at 50 to 100 uM after 24 hrs by Western blot analysis; assay type: functional, cell-based; method in brief: as §1
MDA-MB-231 [11] = assay: Cytotoxicity against human MDA-MB-231 ER-negative cells assessed as decrease in cell viability at 5 to 100 uM after 24 hrs by EZ-Cytox assay; assay type: functional, cell-based
MCF7 [12] = assay: Induction of apoptosis in human MCF7 ER-positive cells assessed as increase in cleaved caspase-3 levels at 50 to 100 uM after 24 hrs by Western blot analysis; assay type: functional, cell-based; method in brief: as §1
MDA-MB-231 [13] = assay: Induction of apoptosis in human MDA-MB-231 ER-negative cells assessed as increase in cleaved caspase-8 levels at 25 to 50 uM after 24 hrs by Western blot analysis; assay type: functional, cell-based; method in brief: as §1
MCF7 [14] = assay: Induction of apoptosis in human MCF7 ER-positive cells assessed as increase in cleaved caspase-8 levels at 50 to 100 uM after 24 hrs by Western blot analysis; assay type: functional, cell-based; method in brief: as §1
MDA-MB-231 [15] = assay: Induction of apoptosis in human MDA-MB-231 ER-negative cells assessed as increase in cleaved caspase-3 levels at 25 to 50 uM after 24 hrs by Western blot analysis; assay type: functional, cell-based; method in brief: as §1
MDA-MB-231 [16] = assay: Induction of apoptosis in human MDA-MB-231 ER-negative cells at 50 uM after 24 hrs by Annexin-V/propidium iodide staining-based cytometry relative to control; assay type: functional; method in brief: as §2
MCF7 [17] = assay: Induction of apoptosis in human MCF7 ER-positive cells assessed as increase in Bax expression levels at 50 to 100 uM after 24 hrs by Western blot analysis; assay type: functional, cell-based; method in brief: as §1
MDA-MB-231 [18] = assay: Cytotoxicity against human MDA-MB-231 ER-negative cells assessed as decrease in cell viability after 24 hrs by EZ-Cytox assay; assay type: functional, cell-based
MDA-MB-231 [19] = assay: Induction of apoptosis in human MDA-MB-231 ER-negative cells assessed as increase in Bax to Bcl-2 ratio at 25 to 50 uM after 24 hrs by Western blot analysis

Question: For `O=C(O[C@@H]1O[C@@H]2COC(=O)c3cc(O)c(O)c(O)c3-c3c(cc(O)c(O)c3O)C(=O)O[C@H]2[C@@H]2OC(=O)c3cc(O)c(O)c(O)c3-c3c(cc(O)c(O)c3O)C(=O)O[C@@H]12)c1cc(O)c(O)c(Oc2c(O)c(O)c(O)c3c2C(=O)O[C@H]2[C@@H]4OC(=O)c5cc(O)c(O)c(O)c5-c5c(cc(O)c(O)c5O)C(=O)O[C@H]4[C@@H](OC(=O)c4cc(O)c(O)c(O)c4)O[C@@H]2COC(=O)c2cc(O)c(O)c(O)c2-3)c1`, which Activity (MCF7 [1]) is on record?
Answer: Dose-dependent effect

Question: What about the Activity (MCF7 [2]) of the same compound?
Answer: Active

Question: What about the Bax/Bcl-2 ratio (MCF7 [3]) of the same compound?
Answer: Active

Question: What about the Activity (MDA-MB-231 [4]) of the same compound?
Answer: Active

Question: What about the viability at 100 µM (MCF7 [5]) of the same compound?
Answer: 69%

Question: And the Activity (MDA-MB-231 [6])?
Answer: Active

Question: And the Activity (MCF7 [7])?
Answer: 33.7%

Question: What about the viability at 100 µM (MDA-MB-231 [8]) of the same compound?
Answer: 63%

Question: And the Activity (MDA-MB-231 [9])?
Answer: Active

Question: What about the Activity (MCF7 [10]) of the same compound?
Answer: Active

Question: What about the Activity (MDA-MB-231 [11]) of the same compound?
Answer: Active

Question: And the Activity (MCF7 [12])?
Answer: Active

Question: What about the Activity (MDA-MB-231 [13]) of the same compound?
Answer: Active

Question: And the Activity (MCF7 [14])?
Answer: Active

Question: And the Activity (MDA-MB-231 [15])?
Answer: Active

Question: What about the Activity (MDA-MB-231 [16]) of the same compound?
Answer: 40.7%

Question: What about the Activity (MCF7 [17]) of the same compound?
Answer: Active

Question: And the Activity (MDA-MB-231 [18])?
Answer: Dose-dependent effect

Question: And the Bax/Bcl-2 ratio (MDA-MB-231 [19])?
Answer: Active

— ChEMBL document CHEMBL4043193, “Cytotoxic effect of sanguiin H-6 on MCF-7 and MDA-MB-231 human breast carcinoma cells” (2017)
